Experimental data as given in ChEMBL document CHEMBL2417381, “New anticancer agents mimicking protein recognition motifs” (J Med Chem, 2013).
The source made the active and inactive calls. The rule behind the calls is not given here.

Key:
M14 [1] = test: Induction of apoptosis in human M14 cells assessed as accumulation of p53 in nuclear fraction after 48 hrs by Western blotting analysis relative to control; format: functional, cell-based
M14 [2] = test: Induction of apoptosis in human M14 cells assessed as accumulation of p53 in nuclear fraction after 24 hrs by Western blotting analysis relative to control; format: functional, cell-based
M14 [3] = test: Induction of p53 expression in human M14 cells after 48 hrs by Western blotting analysis; format: functional, cell-based
Method in brief: (§1)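 Treated cells lysed in modified RIPA buffer (10 mM Tris-HCl pH 7.4, 150 mM NaCl, 1 mM EDTA, 1% NP40, 0.1% deoxycholate, 1 mM PMSF, protease inhibitors). Equal protein loads separated on 10–12% SDS-PAGE and blotted to nitrocellulose. Blocked in 10% milk/0.1% Tween-20, probed with anti-cyclin A or anti-p53 and HRP secondary; tubulin used as loading reference.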

M14 [4] = test: Cell cycle arrest at G1/S phase in human M14 cells assessed as increase in cyclin A expression at IC50 after 24 hrs by Western blotting analysis; format: functional, cell-based; method in brief: as §1
M14 [5] = test: Cell cycle arrest at S phase in human M14 cells assessed as change in size of nucleus after 24 hrs by DAPI staining-based fluorescence microscopy; format: functional
Method in brief: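 M14 cells grown on coverslips and dosed after 24 h. Fixed in 3.7% formaldehyde for 30 min, quenched with 0.1 M glycine, then DAPI-stained 20 min at room temperature. Nuclear areas measured by fluorescence microscopy image analysis. Mean ± SEM of at least twenty measurements; one-way ANOVA with Bonferroni post test.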

M14 [6] = test: Induction of apoptosis in human M14 cells after 48 hrs by propidium iodide staining-based flow cytometry; format: functional, cell-based
Method in brief: (§2)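 5 × 10^4 M14 cells cultured 24 h, then dosed and cultured a further 24 or 48 h. Permeabilized cells labelled 30 min at 4 °C with propidium iodide in 0.1% sodium citrate/0.1% Triton X-100, then analysed by flow cytometry. For cell cycle, 10,000 events per sample assigned to G0/G1, S and G2/M. Each determination repeated three times.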

M14 [7] = test: Cell cycle arrest in human M14 cells assessed as accumulation at G2/M phase after 24 hrs by propidium iodide staining-based flow cytometry; format: functional; settings: in the assay text read “accumulation at S phase” for “accumulation at G2/M phase”; method in brief: as §2
M14 [8] = test: Cell cycle arrest in human M14 cells assessed as accumulation at S phase after 24 hrs by propidium iodide staining-based flow cytometry; format: functional; method in brief: as §2
M14 [9] = test: Cell cycle arrest in human M14 cells assessed as accumulation at G0/G1 phase after 24 hrs by propidium iodide staining-based flow cytometry; format: functional; settings: in the assay text read “accumulation at S phase” for “accumulation at G0/G1 phase”; method in brief: as §2
M14 [10] = test: Antiproliferative activity against human M14 cells assessed as cell viability incubated for 24 hrs followed by compound washout measured after 48 hrs by MTT assay; format: functional, cell-based
Method in brief: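 M14 cells exposed for 24 h, then medium removed and cells resuspended in compound-free medium. Further incubation for 24 and 48 h, then viability read by MTT: 1 mg/mL for 1–3 h at 37 °C, formazan dissolved in DMSO, absorbance at 550 and 620 nm.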

RAW264.7 = test: Antiproliferative activity against mouse RAW264.7 cells after 48 hrs by MTT assay; format: cell-based; settings: RAW264.7, 48 h
Method in brief: (§3)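 Cells grown at 37 °C in DMEM with 25 mM glucose, 10% fetal calf serum, penicillin/streptomycin and 2 mmol/L glutamine. 5000 cells per well; after 24 h, exposed to 100 nM–100 µM for 24 and 48 h. MTT 1 mg/mL for 1–3 h at 37 °C, formazan dissolved in DMSO, absorbance read at 550 and 620 nm. IC50 from four-parameter sigmoidal nonlinear regression.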

M14 [11] = test: Cytostatic activity against human M14 cells at 5 to 10 uM after 24 hrs by trypan blue dye exclusion assay relative to control; format: functional, cell-based
Method in brief: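 Exponentially growing M14 cells plated and grown 24 h. Then treated at 5 and 10 µM in 0.1% DMSO for 24, 48 or 72 h. Stained with 0.2% trypan blue and counted in a hemocytometer; percentage of dead cells calculated.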

Jurkat = test: Antiproliferative activity against human Jurkat cells after 48 hrs by MTT assay; format: functional, cell-based; method in brief: as §3
Huh-7 = test: Antiproliferative activity against human HuH7 cells after 48 hrs by MTT assay; format: functional, cell-based; settings: Huh-7, 48 h; method in brief: as §3
MCF7 = test: Antiproliferative activity against human MCF7 cells after 48 hrs by MTT assay; format: functional, cell-based; settings: MCF7, 48 h; method in brief: as §3
M14 [12] = test: Antiproliferative activity against human M14 cells after 48 hrs by MTT assay; format: functional, cell-based; settings: M14, 48 h; method in brief: as §3
M14 [13] = test: Induction of p53 expression in human M14 cells after 24 hrs by Western blotting analysis; format: functional, cell-based; method in brief: as §1
[14] = target: Tumour suppressor p53/oncoprotein Mdm2 (Homo sapiens) (UniProt P04637+Q00987); test: Inhibition of human recombinant p53-MDM2 interaction assessed as p53 release by NMR spectroscopy relative to untreated control; format: protein assay
Method in brief: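 Complex formed from refolded recombinant His-tagged human p53 (residues 1-312, expressed in E. coli BL21(DE3) RIL) and refolded MDM2, mixed 1:2, with excess MDM2 removed by gel filtration. Complex at 0.1 mM in 50 mM phosphate pH 7.4, 150 mM KCl, 5 mM DTT; formal protein:inhibitor molar ratio 1:1.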

[15] = Solubility of the compound in phosphate buffer at pH 7.4 by UV-Visible spectrophotometry; format: physicochemical
Method in brief: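 10 mM DMSO stock added one microlitre at a time, 10 min apart, to 20 mM phosphate buffer with 150 mM KCl, pH 7.4, at 25 °C. Precipitation followed as the rise in light-scattering absorbance over 500–900 nm.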

M14 [16] = test: Cell cycle arrest at G1/S phase in human M14 cells assessed as increase in cyclin A expression at IC50 after 48 hrs by Western blotting analysis; format: functional, cell-based; method in brief: as §1

Chain of Tumour suppressor p53/oncoprotein Mdm2 (Homo sapiens) (P04637 whole entry, looked up, the tested form may be a part): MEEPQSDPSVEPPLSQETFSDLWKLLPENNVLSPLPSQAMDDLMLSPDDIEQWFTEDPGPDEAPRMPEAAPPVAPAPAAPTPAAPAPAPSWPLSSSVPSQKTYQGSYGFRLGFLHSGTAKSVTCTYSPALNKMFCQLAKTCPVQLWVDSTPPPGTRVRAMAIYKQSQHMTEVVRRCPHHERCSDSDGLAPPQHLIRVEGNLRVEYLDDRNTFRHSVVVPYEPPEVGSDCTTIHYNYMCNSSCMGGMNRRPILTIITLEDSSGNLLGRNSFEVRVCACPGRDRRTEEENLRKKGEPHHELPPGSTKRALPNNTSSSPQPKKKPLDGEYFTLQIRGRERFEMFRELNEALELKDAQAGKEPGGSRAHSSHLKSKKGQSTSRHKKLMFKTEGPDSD
Chain of Tumour suppressor p53/oncoprotein Mdm2 (Homo sapiens) (Q00987 whole entry, looked up, the tested form may be a part): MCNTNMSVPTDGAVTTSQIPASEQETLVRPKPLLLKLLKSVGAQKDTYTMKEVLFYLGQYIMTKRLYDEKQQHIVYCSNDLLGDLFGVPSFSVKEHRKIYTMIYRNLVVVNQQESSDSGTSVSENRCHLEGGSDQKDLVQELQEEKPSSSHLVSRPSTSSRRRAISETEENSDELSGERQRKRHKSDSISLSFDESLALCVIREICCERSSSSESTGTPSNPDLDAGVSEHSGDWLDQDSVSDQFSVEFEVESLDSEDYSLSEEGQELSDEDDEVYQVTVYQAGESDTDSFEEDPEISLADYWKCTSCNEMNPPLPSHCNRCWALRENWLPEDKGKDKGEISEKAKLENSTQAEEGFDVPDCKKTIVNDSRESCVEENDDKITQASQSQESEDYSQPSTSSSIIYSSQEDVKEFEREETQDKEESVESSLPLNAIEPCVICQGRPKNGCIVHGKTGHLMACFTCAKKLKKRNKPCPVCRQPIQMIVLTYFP

Row | Structure (SMILES) | Activity (M14 [1]) | Activity (M14 [2]) | Activity (M14 [3]) | Activity (M14 [4]) | Activity (M14 [5]) | Activity (M14 [6]) | Activity (M14 [7]) | Activity (M14 [8]) | Activity (M14 [9]) | Activity (M14 [10]) | IC50 (RAW264.7) | Activity (M14 [11]) | IC50 (Jurkat) | IC50 (Huh-7) | IC50 (MCF7) | IC50 (M14 [12]) | Activity (M14 [13]) | inhibition [14] | solubility [15] | Activity (M14 [16])
1 | Cc1c(C(=O)c2ccccc2)cc(C(=O)NCc2cccc(Cl)c2)n1Cc1ccccc1 | inactive | Active | inactive | Active | Active | Active | Active | Active | Active | inactive | > 100 µM | inactive | > 100 µM | > 100 µM | > 100 µM | 7.5 µM | Active |  |  | 
2 | Cc1ccc(Cn2c(C(=O)NCc3cccc(Cl)c3)cc(C(=O)c3ccccc3)c2C)cc1 | inactive | Active | inactive | Active | Active | Active | Active | Active | Active | inactive | > 100 µM | inactive | > 100 µM | > 100 µM | > 100 µM | 2.5 µM | Active | inactive | ≤ 6.8 µM | Active
3 | Cc1c(C(=O)c2ccccc2)cc(C(=O)NCc2cccc(I)c2)n1Cc1ccccc1 | inactive | Active | inactive | Active | Active | Active | Active | Active | Active | inactive | > 100 µM | inactive | > 100 µM | > 100 µM | > 100 µM | 5 µM | Active |  |  | Active
